# Screening data (PubChem BioAssay)
# The list is not random: actives were taken first. Their share in the collection is about 8.2%.
# RORa activator: activators of orphan receptor RORA, primary screen, cell-based, luminescence; hit rate 1.5% among 65,000; activation, % at 10 µM; Nuclear receptor ROR-alpha (Homo sapiens), P35398; CHO-K1 Gal4-RORA LBD luciferase reporter; percent increase over mock-subtracted basal signal;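 active = activation above the mean of all tested compounds plus 3 SD, cut at about 49% in these data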;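 note: 0% = DMSO-treated RORA cells and 100% = added signal equal to DMSO minus mock-transfected cells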
# M1 agonist: M1 muscarinic receptor agonists, primary screen, CHO-M1 cells, Fluo-4 calcium, agonist mode | Muscarinic acetylcholine receptor M1 | Fluo-4 calcium fluorescence; stronger effect = higher value | B-score at 10 µM | hit rate 3% among 64,000 | AID 626, 2007;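 active = fluorescence rise, raw or as B-score row- and column-corrected plate score, outside the 99.7% band of its plate's samples, either direction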
# HePTP inhibitor: inhibitors of human HePTP phosphatase, primary screen, biochemical, absorbance, leukemia target | Tyrosine-protein phosphatase non-receptor type 7 (Homo sapiens), P35236 | recombinant HePTP phosphatase activity, OD absorbance | inhibition, % at 20 µM | hit rate 0.64% among 110,000 | AID 521, 2006; in the data active = inhibition above about 50%;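 note: plate controls were vehicle for no effect and reference inhibitor for full effect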
# Target sequence (P35236 whole entry, looked up): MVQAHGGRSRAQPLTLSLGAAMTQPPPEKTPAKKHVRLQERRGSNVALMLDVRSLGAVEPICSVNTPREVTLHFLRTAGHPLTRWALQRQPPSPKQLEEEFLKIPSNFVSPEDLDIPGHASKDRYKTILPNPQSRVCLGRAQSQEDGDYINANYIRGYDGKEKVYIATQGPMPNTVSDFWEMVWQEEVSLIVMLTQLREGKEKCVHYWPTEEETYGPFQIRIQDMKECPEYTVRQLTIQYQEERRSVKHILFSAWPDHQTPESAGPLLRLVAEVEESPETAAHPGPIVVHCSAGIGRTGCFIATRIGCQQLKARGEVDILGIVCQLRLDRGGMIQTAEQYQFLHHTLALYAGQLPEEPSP
# D1 allo mod: D1 CRE-luciferase signal change, two-sided – cell-based, HEK293 D1, dopamine EC30, D1 allosteric modulator project, primary screen; D(1A) dopamine receptor (Homo sapiens), P21728; dopamine EC30 potentiation; actives deviate in either direction; B-score at 10 µM; hit rate 5.9% among 58,000; AID 641, 2007;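 active = luminescence count or its row- and column-corrected plate score outside the 99.7% band of the plate's sample wells, on either side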
# SF-1 act: activators of human SF-1, primary screen, cell-based, CHO-K1, Gal4-SF-1 LBD, luciferase luminescence | hit rate 1.9% among 65,000 | Steroidogenic factor 1 (Homo sapiens), Q13285 | CHO-K1 Gal4-SF-1 LBD luciferase reporter; % increase over DMSO SF-1-specific signal | activation, % at 10 µM;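 active = activation above the mean activation of all tested compounds plus 3 SD, cut at about 50% in these data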
#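 Compound – one dose, 10 µM compound, 1% DMSO · Test system – transient Gal4-SF-1 LBD reporter, CHO-K1 · Input – 4,000 cells in each well · Read-out basis – percent activation relative to DMSO median and mock-transfected background · Replicates – single measurement per compound · Technique – steady-glow luciferase luminescence, read after 15 min reagent incubation · Timing – 20 h compound treatment, 37 °C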
# M1 antagonist: antagonists of rat M1 muscarinic receptor. Muscarinic acetylcholine receptor M1 (Rattus norvegicus), P08482. CHO-M1 cells, Fluo-4 calcium, ACh EC80 antagonist mode; stronger effect = lower value. B-score at 10 µM. hit rate 3.4% among 64,000;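 active = calcium fluorescence response, raw or row-and-column corrected B-score, differing from the plate sample mean either way at a set confidence level, mostly lower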
# An asterisk follows results filed as active; nt = no result shown.
SMILES,RORa activator,M1 agonist,HePTP inhibitor,D1 allo mod,SF-1 act,M1 antagonist
COc1cc2ccccc2cc1C(=O)Nc1cccnc1,77*,0.54,2,nt,50*,2
Cn1c(SCc2ccccc2F)nnc1-c1cnccn1,65*,0.34,2,-0.019,44,0.034
O=C(Nc1ccc2[nH]c3c(c2c1)CCCC3)c1ccco1,18,3*,4,-0.013,27,-0.16
COc1ccc(-n2nc3ccc(NC(=O)/C=C\c4ccccc4)cc3n2)cc1,nt,nt,102*,nt,nt,nt
CCCc1cc(=O)n2[nH]c(-c3ccc(C)cc3)cc2n1,79*,0.44,2,nt,26,-0.16
O=C(COc1ccc(F)cc1)Nc1nccs1,102*,-0.19,2,-2.2,42,-0.011
O=C(Nc1ccccc1C(=O)O)c1ccc2c(c1)C(=O)N(c1cccc([N+](=O)[O-])c1)C2=O,nt,nt,7,nt,nt,nt
Cc1nnc(N2C(=O)C(O)=C(C(=O)c3ccco3)C2c2ccc(F)cc2)s1 (stereo not given),12,18*,6,-0.011,-11,-0.28
Cc1sc(NC(=O)CCC2CCCCC2)nc1-c1ccccc1,nt,nt,102*,nt,nt,nt
CSC1=NCCN1C(=O)c1c(F)cccc1Cl,-17,-0.18,5,-0.55,-8,-0.88
CC(C)C1N=C2c3ccccc3N=C(SCc3cc(=O)n4ccccc4n3)N2C1=O (stereo not given),-11,-0.083,10,0.92,-28,1.9
CCc1ccc(C2NC(=O)c3c(sc4c3CCCC4)N2)cc1 (stereo not given),nt,nt,-5,nt,nt,nt
O=C(CSc1nc2ccccc2s1)CSc1nc2ccccc2s1,nt,nt,-4,nt,nt,nt
N#Cc1c(NC(=O)c2ccc(Br)o2)n(-c2ccccc2)c2nc3ccccc3nc12,-16,42*,14,1.6,3,-0.75
O=C(CCn1c(=O)oc2ccccc21)N(Cc1ccccc1)c1ccccn1,-15,-0.13,nt,-0.044,-8,-0.54
CCOc1ccc(NC(=O)CC(C)=O)cc1,nt,nt,5,nt,nt,nt
Cc1ccc(S(=O)(=O)NCCN(CCNS(=O)(=O)c2ccc(C)cc2)S(C)(=O)=O)cc1,9,1,8,-5.3*,8,-0.27
CC1=C(C(=O)OC(C)C)C(c2ccc(Br)cc2)C2=C(CCCC2=O)N1 (stereo not given),nt,nt,-10,nt,nt,nt
COc1cc(NC(=O)c2ccc3c(c2)C(=O)N(C2CCCCC2)C3=O)c(C(=O)O)cc1OC,nt,nt,103*,nt,nt,nt
Cc1ccc(-n2c(=O)c3sccc3n(CC(=O)NCc3ccco3)c2=O)cc1,2,0.32,6,-1,-6,0.49
O=C(NCCc1ccccc1)c1noc2c1CCCCC2,48,1.9,5,-0.15,60*,-1
Cc1ccc2c(c1)C1C=CCC1C(C(=O)O)N2 (stereo not given),0,-0.56,102*,0.14,3,-0.012
CCOCCCn1c(=N)c(C(=O)Nc2cc(C)on2)cc2c(=O)n3ccccc3nc21,-19,5.9*,12,1.5,-16,-0.18
O=C(NCC(c1cccnc1)N1CCOCC1)c1ccco1 (stereo not given),-2,0.0076,4,-0.7,-6,0.39
NC(=O)C1CCN(CCCNC2CC(=O)N(Cc3ccc(N4CCCC4=O)cc3)C2=O)CC1 (stereo not given),8,4.2*,12,-0.42,-9,0.075
SMILES,RORa activator,M1 agonist,HePTP inhibitor,D1 allo mod,SF-1 act,M1 antagonist
O=C(Nc1ccc(Br)cc1)c1ccccc1[N+](=O)[O-],nt,nt,-2,nt,nt,nt
C=CCc1cccc2cc(C(=O)Nc3cccc(C(=O)O)c3)c(=O)oc12,nt,nt,90*,nt,nt,nt
CC(C)(NO)/C(=N/O)c1ccc(Br)cc1,-6,0.25,0,0.036,5,-0.11
CCc1ccc(S(=O)(=O)NCCc2cn3ccsc3n2)s1,-10,-0.79,-1,-0.17,-1,-0.42
Cc1ccc(C(=O)c2coc3ccc(O)c(CN4CCOCC4)c23)cc1,nt,nt,1,nt,nt,nt
O=C(c1ccc(Cl)s1)N1CCc2ccccc21,47,1.8,-1,-0.29,62*,0.11
Cc1nccn1-c1c([N+](=O)[O-])c(=O)n(C)c2ccccc12,nt,nt,-10,nt,nt,nt
Cc1ccc(C)c(NC2=NC3(CCCCC3)N=C(N)N2)c1,-6,-0.38,nt,-6*,-22,0.85
Cc1cc([N+](=O)[O-])ccc1-c1ccc(C(=O)Nc2ccc3oc(-c4ccccc4)nc3c2)o1,nt,nt,6,nt,nt,nt
O=C(NC(=S)Nc1cc([N+](=O)[O-])cc(Cl)c1O)c1cccnc1,nt,nt,103*,nt,nt,nt
CCn1c(=O)c(=O)[nH]c2cc(C(=O)Nc3ccc(S(=O)(=O)N4CCCC4)cc3)ccc21,-4,-0.54,8,0.027,0,-1.2
CC(C)[C@H](NC(=O)NC1CCCc2ccccc21)C(=O)O (stereo not given in full),12,-0.84,-1,0.11,-1,0.0014
O=C(NCc1ccccc1)c1noc2c1CCCC2,37,-0.61,5,-0.81,12,-0.076
CCN(CC)CCCN1C(=O)C(=O)/C(=C(/O)c2ccc3c(c2)OCCO3)C1c1ccc(C)o1 (stereo not given),24,-1,14,2.3*,12,-0.28
Cc1nn(CC(=O)NCCN2CCOCC2)c(=O)c2ccccc12,-8,-0.35,12,nt,-13,-0.61
c1ccc(-c2nnc(Cn3c4ccccc4c4nc5ccccc5nc43)o2)cc1,20,0,-9,0.5,38,0
O=C(CN1C(=O)/C(=C/c2ccccc2)SC1=S)Nc1cccc(C(=O)O)c1,nt,nt,52*,nt,nt,nt
CC1(C)Cc2c(C#N)c(NCC3CCCO3)nc(-c3ccco3)c2CO1 (stereo not given),13,0.15,-6,nt,4,-0.47
Nc1nc(OCC(F)(F)C(F)F)cc(-c2ccccc2)n1,nt,nt,5,nt,nt,nt
COc1ccc(S(=O)(=O)Nc2ccccc2C(F)(F)F)cc1,-18,-0.19,10,0.42,-16,-2.6
CC(C)(C)S(=O)(=O)c1ccc2nc3c(n2c1)CCCC3,9,-0.00055,0,-0.26,0,0.43
COc1ccc(C(=O)Nc2ccc(Cl)c(Cl)c2)c(OC)n1,52*,0.062,8,-3.2,28,-0.7
Cc1cc(Oc2ccc([N+](=O)[O-])cc2)nc(-n2nc(C)cc2C)n1,nt,nt,6,nt,nt,nt
N#CCCN1CCN(C(=S)c2ccc(-c3cccc(Cl)c3)o2)CC1,23,0.37,-4,1,6,-0.24
CCCCOC(=O)n1c(SCC(=O)N(C)C)nc2ccccc21,-23,-0.18,4,-7.3*,-1,-1
CCOC(=O)c1c(N)c(C#N)n2c1CCC2,nt,nt,12,nt,nt,nt
Cc1cccc(Nc2ncc3c(n2)CC(C)CC3=O)c1 (stereo not given),72*,0.34,7,0.42,72*,0.78
CCOc1ccc(C(=O)Nc2cccc(S(N)(=O)=O)c2)cc1Br,nt,nt,103*,nt,nt,nt
CCc1nc(Nc2ccc(N3CCN(C(C)=O)CC3)cc2)c2oc3ccccc3c2n1,12,1.2,7,-2.3,53*,-1.1
